Experimental data taken from ChEMBL document CHEMBL1255388, “Antimalarial asexual stage-specific and gametocytocidal activities of HIV protease inhibitors” (Antimicrob Agents Chemother, 2010).
Activity calls are given as the source filed them. The calls are words filed in the database; no cut-off is given here.

Assays:
Assay type in all cases: functional, organism-based
[1] = tested on: Plasmodium falciparum; assay: Antigametocyte activity against drug-resistant ring stage Plasmodium falciparum Dd2 […] assessed as inhibition of parasite growth at 50 nM after 1 to 8 hrs
How it was run: (§1)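 Synchronized P. falciparum cultures were drug-exposed at 0 (ring), 24 (trophozoite) or 36 h (schizont) post-synchronization. They were then washed, resuspended in drug-free medium and seeded with 0.5 μCi/well [3H]hypoxanthine for 40 h. Incorporation was compared with vehicle controls. Triplicate, on at least two separate occasions.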

[2] = tested on: Plasmodium falciparum; assay: Antigametocyte activity against drug-resistant Plasmodium falciparum Dd2 schizonts assessed as inhibition of parasite growth at 50 nM after 1 to 8 hrs; how it was run: as §1
[3] = tested on: Plasmodium falciparum; assay: Antimicrobial activity against Plasmodium falciparum harboring […]-tagged Pfs16 protein after 48 hrs
How it was run: (§2)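 In vitro growth inhibition of P. falciparum asexual cultures. Concentrations giving 10, 50 and 90% inhibition (± SE) were obtained by nonlinear regression curve fitting. Each assay was run in triplicate on at least two separate occasions.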

[4] = tested on: Plasmodium falciparum; assay: Antigametocyte activity against drug-resistant Plasmodium falciparum Dd2 trophozoites assessed as inhibition of parasite growth at 50 nM after 1 to 8 hrs; how it was run: as §1
[5] = tested on: Plasmodium falciparum; assay: Antigametocyte activity against Plasmodium falciparum D10 trophozoites assessed as inhibition of parasite growth at 50 nM after 1 to 8 hrs
How it was run: (§3)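 Synchronized D10 cultures exposed to drug at 0 h (ring), 24 h (trophozoite) or 36 h (schizont) postsynchronization. After exposure, parasites washed, resuspended in drug-free medium and labelled with 0.5 μCi/well [3H]hypoxanthine for 40 h. Uptake compared with vehicle controls. Triplicate wells, repeated on at least two separate occasions.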

[6] = tested on: Plasmodium falciparum; assay: Antigametocyte activity against Plasmodium falciparum D10 schizonts assessed as inhibition of parasite growth at 50 nM after 1 to 8 hrs; how it was run: as §3
[7] = tested on: Plasmodium falciparum; assay: Antimicrobial activity against chloroquine-sensitive Plasmodium falciparum 3D7 after 48 hrs; settings: 3D7, 48 h; how it was run: as §2
[8] = tested on: Plasmodium falciparum; assay: Antigametocyte activity against ring stage Plasmodium falciparum D10 assessed as inhibition of parasite growth at 50 nM after 1 to 8 hrs; how it was run: as §3
[9] = tested on: Plasmodium falciparum; assay: Antimicrobial activity against chloroquine-sensitive Plasmodium falciparum D10 after 48 hrs; settings: D10, 48 h; how it was run: as §2
[10] = tested on: Plasmodium falciparum; assay: Antigametocyte activity against Plasmodium falciparum D10 trophozoites assessed as inhibition of parasite growth at 40 uM after 1 to 8 hrs; how it was run: as §3
[11] = tested on: Plasmodium falciparum; assay: Antigametocyte activity against Plasmodium falciparum D10 schizonts assessed as inhibition of parasite growth at 40 uM after 1 to 8 hrs; how it was run: as §3
[12] = tested on: Plasmodium falciparum; assay: Antigametocyte activity against ring stage Plasmodium falciparum D10 assessed as inhibition of parasite growth at 40 uM after 1 to 8 hrs; how it was run: as §3
[13] = tested on: Plasmodium falciparum; assay: Antigametocyte activity against drug-resistant Plasmodium falciparum Dd2 trophozoites assessed as inhibition of parasite growth at 40 uM after 1 to 8 hrs; how it was run: as §1
[14] = tested on: Plasmodium falciparum; assay: Antigametocyte activity against drug-resistant Plasmodium falciparum Dd2 schizonts assessed as inhibition of parasite growth at 40 uM after 1 to 8 hrs; how it was run: as §1
[15] = tested on: Plasmodium falciparum; assay: Antigametocyte activity against drug-resistant ring stage Plasmodium falciparum Dd2 assessed as inhibition of parasite growth at 40 uM after 1 to 8 hrs; how it was run: as §1
[16] = tested on: Plasmodium falciparum; assay: Antigametocyte activity against ring stage Plasmodium falciparum D10 assessed as inhibition of parasite growth at 150 uM after 1 to 8 hrs; how it was run: as §3
[17] = tested on: Plasmodium falciparum; assay: Antigametocyte activity against Plasmodium falciparum harboring GFP-tagged Pfs16 protein assessed as reduction in number of gametocytes after 40 hrs by [3H]hypoxanthine incorporation assay
[18] = tested on: Plasmodium falciparum; assay: Antimicrobial activity against chloroquine-resistant Plasmodium falciparum Dd2 after 48 hrs; settings: Dd2, 48 h; how it was run: as §2
[19] = tested on: Plasmodium falciparum; assay: Antigametocyte activity against drug-resistant Plasmodium falciparum Dd2 schizonts assessed as inhibition of parasite growth at 150 uM after 1 to 8 hrs; how it was run: as §1
[20] = tested on: Plasmodium falciparum; assay: Antigametocyte activity against Plasmodium falciparum D10 trophozoites assessed as inhibition of parasite growth at 150 uM after 1 to 8 hrs; how it was run: as §3
[21] = tested on: Plasmodium falciparum; assay: Antigametocyte activity against Plasmodium falciparum harboring GFP-tagged Pfs16 protein assessed as inhibition of [3H]hypoxanthine incorporation after 40 hrs
[22] = tested on: Plasmodium falciparum; assay: Antigametocyte activity against Plasmodium falciparum D10 schizonts assessed as inhibition of parasite growth at 150 uM after 1 to 8 hrs; how it was run: as §3
[23] = tested on: Plasmodium falciparum; assay: Antigametocyte activity against drug-resistant Plasmodium falciparum Dd2 trophozoites assessed as inhibition of parasite growth at 150 uM after 1 to 8 hrs; how it was run: as §1
[24] = tested on: Plasmodium falciparum; assay: Antigametocyte activity against drug-resistant ring stage Plasmodium falciparum Dd2 assessed as inhibition of parasite growth at 150 uM after 1 to 8 hrs; how it was run: as §1
[25] = tested on: Plasmodium falciparum; assay: Antigametocyte activity against Plasmodium falciparum D10 trophozoites assessed as inhibition of parasite growth at 20 uM after 1 to 8 hrs; how it was run: as §3
[26] = tested on: Plasmodium falciparum; assay: Antigametocyte activity against Plasmodium falciparum D10 schizonts assessed as inhibition of parasite growth at 20 uM after 1 to 8 hrs; how it was run: as §3
[27] = tested on: Plasmodium falciparum; assay: Antigametocyte activity against ring stage Plasmodium falciparum D10 assessed as inhibition of parasite growth at 20 uM after 1 to 8 hrs; how it was run: as §3
[28] = tested on: Plasmodium falciparum; assay: Antigametocyte activity against drug-resistant ring stage Plasmodium falciparum Dd2 assessed as inhibition of parasite growth at 20 uM after 1 to 8 hrs; how it was run: as §1
[29] = tested on: Plasmodium falciparum; assay: Antigametocyte activity against drug-resistant Plasmodium falciparum Dd2 schizonts assessed as inhibition of parasite growth at 20 uM after 1 to 8 hrs; how it was run: as §1
[30] = tested on: Plasmodium falciparum; assay: Antigametocyte activity against drug-resistant Plasmodium falciparum Dd2 trophozoites assessed as inhibition of parasite growth at 20 uM after 1 to 8 hrs; how it was run: as §1

CCN(CC)CCCC(C)Nc1ccnc2cc(Cl)ccc12 (configuration not stated) [CHLOROQUINE]
inhibition [1]: inactive | inhibition [2]: Active | EC50 [3]: 23 nM | inhibition [4]: Active | inhibition [5]: Active | inhibition [6]: Active | EC50 [7]: 25 nM | inhibition [8]: inactive | EC50 [9]: 23 nM

CC(C)(C)NC(=O)[C@@H]1C[C@@H]2CCCC[C@@H]2CN1C[C@@H](O)[C@H](Cc1ccccc1)NC(=O)[C@H](CC(N)=O)NC(=O)c1ccc2ccccc2n1
inhibition [10]: Active | inhibition [11]: inactive | inhibition [12]: inactive | inhibition [13]: Active | inhibition [14]: Active | inhibition [15]: inactive | inhibition [16]: Active | EC50 [3]: 5000 nM | EC50 [7]: 3000 nM | inhibition [17]: Dose-dependent effect | EC50 [9]: 3000 nM

CC(C)CN(C[C@@H](O)[C@H](Cc1ccccc1)NC(=O)O[C@H]1CO[C@H]2OCC[C@H]21)S(=O)(=O)c1ccc(N)cc1
EC50 [18]: 70000 nM

CCC[C@@]1(CCc2ccccc2)CC(O)=C([C@H](CC)c2cccc(NS(=O)(=O)c3ccc(C(F)(F)F)cn3)c2)C(=O)O1
inhibition [19]: Active | inhibition [20]: Active | inhibition [21]: Active | inhibition [22]: Active | inhibition [23]: Active | EC50 [18]: 21000 nM | inhibition [16]: inactive | EC50 [3]: 18000 nM | EC50 [7]: 20000 nM | inhibition [24]: inactive | inhibition [17]: Dose-dependent effect | EC50 [9]: 12000 nM

CC(C)c1nc(CN(C)C(=O)N[C@H](C(=O)N[C@@H](Cc2ccccc2)C[C@H](O)[C@H](Cc2ccccc2)NC(=O)OCc2cncs2)C(C)C)cs1 [RITONAVIR]
EC50 [3]: 5000 nM | EC50 [7]: 3000 nM | inhibition [17]: Dose-dependent effect | EC50 [9]: 3000 nM

Cc1cccc(C)c1OCC(=O)N[C@@H](Cc1ccccc1)[C@@H](O)C[C@H](Cc1ccccc1)NC(=O)[C@H](C(C)C)N1CCCNC1=O [LOPINAVIR]
inhibition [25]: Active | inhibition [26]: Active | inhibition [27]: inactive | inhibition [28]: inactive | EC50 [3]: 3000 nM | inhibition [29]: Active | EC50 [7]: 2000 nM | inhibition [30]: Active | inhibition [17]: Dose-dependent effect | EC50 [9]: 2000 nM
